target: T1, Coagulation factor X (Homo sapiens, UniProt P00742); assay: In vitro inhibition of human Coagulation factor X.; details: not given
T1 sequence (P00742 41-179 limits assumed): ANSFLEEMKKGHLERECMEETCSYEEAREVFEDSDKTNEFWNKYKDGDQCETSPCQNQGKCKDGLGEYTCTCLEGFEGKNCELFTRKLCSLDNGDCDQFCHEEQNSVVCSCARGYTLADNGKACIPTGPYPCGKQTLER
T1 sequence (P00742 235-488 limits assumed): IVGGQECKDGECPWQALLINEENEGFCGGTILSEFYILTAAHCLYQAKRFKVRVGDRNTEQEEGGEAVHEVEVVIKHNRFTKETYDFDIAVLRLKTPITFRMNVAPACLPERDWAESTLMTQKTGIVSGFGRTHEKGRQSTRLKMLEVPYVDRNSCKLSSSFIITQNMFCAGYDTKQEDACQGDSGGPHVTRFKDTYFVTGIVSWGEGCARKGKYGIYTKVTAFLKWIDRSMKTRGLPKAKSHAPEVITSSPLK

Compound	IC50
COC(=O)c1ccccc1CS(=O)(=O)N[C@H](CC1CCCN(C(=N)N)C1)C(=O)NCC(=O)N[C@H]1CCCN(C(=N)N)C1O (stereo in doubt; form 1)	1.37 nM
COC(=O)c1ccccc1CS(=O)(=O)N[C@H](CC1CCN(C(=N)N)CC1)C(=O)NCC(=O)N[C@H]1CCCN(C(=N)N)C1O (some centres not stated)	0.94 nM
N=C(N)NCCC[C@@H](NC(=O)OCc1ccccc1)C(=O)NCC(=O)N[C@H]1CCCN(C(=N)N)C1O (stereo in doubt) [listing 1 of 2 here]	0.9 nM
N=C(N)NCCC[C@@H](NS(=O)(=O)Cc1ccccc1)C(=O)NCC(=O)N[C@H]1CCCN(C(=N)N)C1O (some centres not stated)	0.9 nM

Continued, values first:

IC50	Compound
2.2 nM	COC(=O)c1cccc(CS(=O)(=O)N[C@H](CC2CCN(C(=N)N)CC2)C(=O)NCC(=O)N[C@H]2CCCN(C(=N)N)C2O)c1 (some centres not stated)
4.3 nM	N=C(N)N1CCC(C[C@@H](NS(=O)(=O)Cc2cccc(C(=O)O)c2)C(=O)NCC(=O)N[C@H]2CCCN(C(=N)N)C2O)CC1 (some centres not stated)

target: T1, Coagulation factor X; assay: Concentration required for classical fast inhibition of cleavage of the chromogenic substrate by human enzyme Coagulation factor X in vitro; details: not given

Ki	Compound
16 nM	N=C(N)N1CCC(C[C@@H](NS(=O)(=O)Cc2cccc(C(=O)O)c2)C(=O)NCC(=O)N[C@H]2CCCN(C(=N)N)C2O)CC1 (some centres not stated)

target: T1, Coagulation factor X; assay: In vitro inhibitory activity against human Coagulation factor X; details: not given

Ki	Compound
16 nM	CCOC(=O)c1ccc(CCOC(=O)N[C@H](CC2CCN(C(=N)N)CC2)C(=O)NCC(=O)N[C@H]2CCCN(C(=N)N)C2O)cc1 (some centres not stated)
23 nM	COC(=O)N[C@H](CC1CCN(C(=N)N)CC1)C(=O)NCC(=O)N[C@H]1CCCN(C(=N)N)C1O (some centres not stated)

target: Plasminogen (Homo sapiens, UniProt P00747); assay: In vitro inhibition of human plasmin.; details: not given
Method in brief: (§1)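 Purified human enzymes (plasmin, thrombin/factor IIa, trypsin) were each tested for inhibitor-dependent cleavage of a chromogenic substrate. IC50 is the concentration that blocks 50% of substrate cleavage.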

Plasminogen, sequence (P00747 97-580 limits assumed): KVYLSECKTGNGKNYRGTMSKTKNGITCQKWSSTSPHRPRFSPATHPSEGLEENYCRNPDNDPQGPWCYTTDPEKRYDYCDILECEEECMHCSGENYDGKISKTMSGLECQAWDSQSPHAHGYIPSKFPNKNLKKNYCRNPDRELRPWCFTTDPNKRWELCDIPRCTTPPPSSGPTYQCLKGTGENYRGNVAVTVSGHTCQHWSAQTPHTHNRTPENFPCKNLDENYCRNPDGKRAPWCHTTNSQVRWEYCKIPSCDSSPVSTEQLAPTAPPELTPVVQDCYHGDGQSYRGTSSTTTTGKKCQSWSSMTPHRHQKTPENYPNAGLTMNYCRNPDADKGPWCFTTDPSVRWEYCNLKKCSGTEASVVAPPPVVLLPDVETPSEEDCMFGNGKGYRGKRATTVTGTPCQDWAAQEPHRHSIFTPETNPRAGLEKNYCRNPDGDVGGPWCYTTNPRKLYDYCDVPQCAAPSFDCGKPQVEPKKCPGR
Plasminogen, sequence (P00747 581-810 limits assumed): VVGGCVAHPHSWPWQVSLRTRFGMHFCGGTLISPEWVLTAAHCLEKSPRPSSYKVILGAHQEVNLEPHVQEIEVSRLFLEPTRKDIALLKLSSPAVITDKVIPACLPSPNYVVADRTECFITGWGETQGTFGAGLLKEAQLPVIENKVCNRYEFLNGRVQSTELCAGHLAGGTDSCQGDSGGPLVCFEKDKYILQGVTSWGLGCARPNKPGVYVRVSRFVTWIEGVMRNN

Compound	IC50
COC(=O)c1ccccc1CS(=O)(=O)N[C@H](CC1CCCN(C(=N)N)C1)C(=O)NCC(=O)N[C@H]1CCCN(C(=N)N)C1O (stereo in doubt; form 1)	1950 nM
COC(=O)c1ccccc1CS(=O)(=O)N[C@H](CC1CCN(C(=N)N)CC1)C(=O)NCC(=O)N[C@H]1CCCN(C(=N)N)C1O (some centres not stated)	965 nM
N=C(N)NCCC[C@@H](NS(=O)(=O)Cc1ccccc1)C(=O)NCC(=O)N[C@H]1CCCN(C(=N)N)C1O (some centres not stated)	1190 nM

Continued, values first:

IC50	Compound
1440 nM	CCOC(=O)c1ccc(CCOC(=O)N[C@H](CC2CCN(C(=N)N)CC2)C(=O)NCC(=O)N[C@H]2CCCN(C(=N)N)C2O)cc1 (some centres not stated)
> 2500 nM	COC(=O)N[C@H](CC1CCN(C(=N)N)CC1)C(=O)NCC(=O)N[C@H]1CCCN(C(=N)N)C1O (some centres not stated)
387 nM	COC(=O)c1cccc(CS(=O)(=O)N[C@H](CC2CCN(C(=N)N)CC2)C(=O)NCC(=O)N[C@H]2CCCN(C(=N)N)C2O)c1 (some centres not stated)
231 nM	N=C(N)N1CCC(C[C@@H](NS(=O)(=O)Cc2cccc(C(=O)O)c2)C(=O)NCC(=O)N[C@H]2CCCN(C(=N)N)C2O)CC1 (some centres not stated)

test system: not listed separately; assay: Concentration required to inhibit the activation of human prothrombin in a preformed complex of factor Xa, factor IIa and phospholipid in vitro; details: in the assay text read “factor Va” for “factor IIa”
Method in brief: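 The assembled prothrombinase complex was assayed with its natural substrate, prothrombin, to measure inhibition of prothrombin activation. IC50 is the concentration giving 50% inhibition.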

IC50	Compound
3.4 nM	N=C(N)NCCC[C@@H](NC(=O)OCc1ccccc1)C(=O)NCC(=O)N[C@H]1CCCN(C(=N)N)C1O (stereo in doubt) [listing 1 of 2 here]
14 nM	N=C(N)N1CCC(C[C@@H](NS(=O)(=O)Cc2cccc(C(=O)O)c2)C(=O)NCC(=O)N[C@H]2CCCN(C(=N)N)C2O)CC1 (some centres not stated)

target: Prothrombin (Homo sapiens, UniProt P00734); assay: In vitro inhibition of human thrombin.; details: not given; method in brief: as §1

Compound	IC50
COC(=O)c1ccccc1CS(=O)(=O)N[C@H](CC1CCCN(C(=N)N)C1)C(=O)NCC(=O)N[C@H]1CCCN(C(=N)N)C1O (stereo in doubt; form 1)	1100 nM
COC(=O)c1ccccc1CS(=O)(=O)N[C@H](CC1CCN(C(=N)N)CC1)C(=O)NCC(=O)N[C@H]1CCCN(C(=N)N)C1O (some centres not stated)	> 2500 nM
N=C(N)NCCC[C@@H](NS(=O)(=O)Cc1ccccc1)C(=O)NCC(=O)N[C@H]1CCCN(C(=N)N)C1O (some centres not stated)	> 2500 nM

Now from value to compound:

IC50	Compound
> 2500 nM	CCOC(=O)c1ccc(CCOC(=O)N[C@H](CC2CCN(C(=N)N)CC2)C(=O)NCC(=O)N[C@H]2CCCN(C(=N)N)C2O)cc1 (some centres not stated)
> 2500 nM	COC(=O)N[C@H](CC1CCN(C(=N)N)CC1)C(=O)NCC(=O)N[C@H]1CCCN(C(=N)N)C1O (some centres not stated)
> 2500 nM	COC(=O)c1cccc(CS(=O)(=O)N[C@H](CC2CCN(C(=N)N)CC2)C(=O)NCC(=O)N[C@H]2CCCN(C(=N)N)C2O)c1 (some centres not stated)
> 2500 nM	N=C(N)N1CCC(C[C@@H](NS(=O)(=O)Cc2cccc(C(=O)O)c2)C(=O)NCC(=O)N[C@H]2CCCN(C(=N)N)C2O)CC1 (some centres not stated)

target: Serine protease 1 (Homo sapiens, UniProt P07477); assay: In vitro inhibition of human trypsin.; details: not given; method in brief: as §1
Sequence (P07477 whole entry): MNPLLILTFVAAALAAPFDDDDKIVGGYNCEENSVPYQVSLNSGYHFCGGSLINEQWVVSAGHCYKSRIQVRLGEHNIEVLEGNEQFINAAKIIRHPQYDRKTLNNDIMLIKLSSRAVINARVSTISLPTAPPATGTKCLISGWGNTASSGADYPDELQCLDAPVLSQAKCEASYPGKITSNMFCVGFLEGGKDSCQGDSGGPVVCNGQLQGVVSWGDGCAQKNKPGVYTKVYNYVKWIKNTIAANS

Compound	IC50
COC(=O)c1ccccc1CS(=O)(=O)N[C@H](CC1CCCN(C(=N)N)C1)C(=O)NCC(=O)N[C@H]1CCCN(C(=N)N)C1O (stereo in doubt; form 1)	15 nM
COC(=O)c1ccccc1CS(=O)(=O)N[C@H](CC1CCN(C(=N)N)CC1)C(=O)NCC(=O)N[C@H]1CCCN(C(=N)N)C1O (some centres not stated)	147 nM
N=C(N)NCCC[C@@H](NS(=O)(=O)Cc1ccccc1)C(=O)NCC(=O)N[C@H]1CCCN(C(=N)N)C1O (some centres not stated)	75 nM

Continued, values first:

IC50	Compound
158 nM	CCOC(=O)c1ccc(CCOC(=O)N[C@H](CC2CCN(C(=N)N)CC2)C(=O)NCC(=O)N[C@H]2CCCN(C(=N)N)C2O)cc1 (some centres not stated)
412 nM	COC(=O)N[C@H](CC1CCN(C(=N)N)CC1)C(=O)NCC(=O)N[C@H]1CCCN(C(=N)N)C1O (some centres not stated)
145 nM	COC(=O)c1cccc(CS(=O)(=O)N[C@H](CC2CCN(C(=N)N)CC2)C(=O)NCC(=O)N[C@H]2CCCN(C(=N)N)C2O)c1 (some centres not stated)
211 nM	N=C(N)N1CCC(C[C@@H](NS(=O)(=O)Cc2cccc(C(=O)O)c2)C(=O)NCC(=O)N[C@H]2CCCN(C(=N)N)C2O)CC1 (some centres not stated)

test system: not listed separately; assay: Ratio of inhibitory concentration of prothrombinase to that of human factor Xa was determined; details: not given

Compound	Ratio
N=C(N)NCCC[C@@H](NC(=O)OCc1ccccc1)C(=O)NCC(=O)N[C@H]1CCCN(C(=N)N)C1O (single isomer, unassigned)	0.23
N=C(N)N1CCCC(C[C@@H](NS(=O)(=O)Cc2ccccc2)C(=O)NCC(=O)N[C@H]2CCCN(C(=N)N)C2O)C1 (stereo in doubt)	3.6

Continued, values first:

Ratio	Compound
2	N=C(N)N1CCCC(C[C@@H](NS(=O)(=O)Cc2ccccc2)C(=O)NCC(=O)N[C@H]2CCCN(C(=N)N)C2O)C1 (single isomer, unassigned)
3.8	N=C(N)NCCC[C@@H](NC(=O)OCc1ccccc1)C(=O)NCC(=O)N[C@H]1CCCN(C(=N)N)C1O (stereo in doubt) [listing 2 of 2 here]
0.9	N=C(N)N1CCC(C[C@@H](NS(=O)(=O)Cc2cccc(C(=O)O)c2)C(=O)NCC(=O)N[C@H]2CCCN(C(=N)N)C2O)CC1 (some centres not stated)
